PMC7223318 (Drug Delivery and Translational Research, 2020)
No end group written: not given here.

Tested on: ARPE-19 cells
Assay: Cellular uptake of FITC-labelled peptides, confocal microscopy
Type: in vitro ADME, human
Conditions: 1 h, 37 °C, confocal microscopy (Fig. 2)
In short: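 ARPE-19 cells (DMEM/F-12 GlutaMAX, 10% FBS, 1% AA) were seeded at 2 × 10^5 cells/ml in chamber slides and grown two nights. FITC-labelled peptides were applied for 1 h at 37 °C, 5% CO2, in culture medium or in hypoxic HAIR solution (K-gluconate/Na-gluconate/NMDG-based, bicarbonate). Cells were then PBS-washed, fixed in 4% formaldehyde, DAPI-counterstained and imaged by confocal microscopy.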

KQIEIKKFK [Gap19]
cellular uptake in hypoxic ARPE-19 cells (HAIR solution (hypoxia), FITC-labelled Gap19 100 μM or XG19 5 μM): undetectable
cellular uptake in normal ARPE-19 cells (normal culture medium, FITC-labelled Gap19 100 μM): undetectable
